Screening data (PubChem)
Apaf1 inhib – human Apaf-1 inhibition. O14727. reconstituted apoptosome caspase-3 activity, DEVD-Rh110 fluorescence. inhibition, % at 20 µM. 0.71% of 330,000 active. AID 489030; active means inhibition of at least 40% at 20 µM
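Material: cell-free apoptosome with Apaf-1, procaspase-3 and caspase-9; Buffer or medium: Hepes pH 7.5 with detergent and BSA; Reagent: cytochrome c trigger plus (Z-DEVD)2-Rh110 caspase-3 substrate; Times: compound with Apaf-1, dATP, procaspase-3 30 min, then 50 min reaction, room temperature; Technique: Rh110 fluorescence intensity.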
UBC13 inh – human UBC13 polyubiquitination inhibition; UBC13 polyubiquitin chain formation, TR-FRET; AID 485273; 0.47% of 330,000 active; P61088; inhibition, % at 20 µM; in the data active means inhibition above about 45%, passing the limit was not always enough
ZTA counter – blocks Epstein-Barr virus ZTA, an EBNA-1 counter-screen; P03206; ZTA-DNA binding, fluorescence polarization; inhibition, % at 11 µM; 0.15% of 320,000 active; AID 2234; in the data active means inhibition above about 33%
EBNA-1 inh – blocks EBNA-1 binding to DNA; EBNA-1 DNA binding, fluorescence polarization; inhibition, % at 14.8 µM; 0.34% of 300,000 active; AID 1950; in the data active means inhibition above about 28%
PREPL inh – inhibitors of human prolyl oligopeptidase-like enzyme PREPL. Q4J6C6. recombinant PREPL, fluorescence polarization activity-based probe. inhibition, % at 5.96 µM. 0.68% of 320,000 active. AID 2751; in the data active means inhibition above about 43%
Hits are given with their value; - = inactive; ? = inconclusive; . = no result given; ! = not active in a repeat. In the library only some 1.7% were active in any assay of this set; here they are far more common.

SMILES	Apaf1 inhib	UBC13 inh	ZTA counter	EBNA-1 inh	PREPL inh
c1ccc(-c2nnc(-c3ccccn3)nc2NC2CCCCC2)cc1	-	-	-	-	86
O=[N+]([O-])c1ccc(O)c(C=Nc2ccc3nc(-c4ccccc4)[nH]c3c2)c1	-	-	-	-	-
O=C(N/C(=C\c1cccnc1)c1nc2ccccc2[nH]1)c1cccc(Br)c1	-	-	-	-	-
CC(=O)Nc1ccc(NC(=S)NC(=O)c2oc3ccccc3c2C)cc1	-	-	-	-	-
CCOC(=O)C1CCN(Cc2ccc(F)cc2)CC1	-	-	-	-	-
O=C(O)c1ccc(/C=N/N2CCN(c3ccccc3)CC2)cc1	-	-	.	.	.
CCc1cc2c(nc1CC)CCN(CC/C(C)=N/OC[C@H]1O[C@H](c3ccccc3)C=C[C@@H]1Oc1ccc(OC)cc1)C2	43.4	-	.	.	.
COc1cc2nc(Nc3ccc(F)cc3)nc(N)c2cc1OC	-	-	-	-	-
CCCCN(C(=O)CC(c1ccccc1)c1ccccc1)c1c(N)n(CCC)c(=O)[nH]c1=O	-	-	-	-	-
CCOC(=O)C1(CC2CC2)CCN(C(=O)c2cc(OC)nc3ccccc23)CC1	-	-	34.3	29.3	-
CC(CCC(C)C(C)(C)C)[C@@H]1CC[C@H]2C3C[C@H](OS(O)(=S)=S)[C@H]4C[C@H](OS(O)(=S)=S)[C@@H](OS(O)(=S)=S)C[C@]4(C)[C@H]3CC[C@]12C (stereo not given in full) (tested in a mixture with another compound)	87	-	.	.	46!
O=C(NC(=S)Nc1ccc(NC(=O)c2cccs2)cc1)c1cc2ccccc2o1	-	-	-	69	-
CC(C)OCCCNC(=O)c1cc2c(=O)n(C)c3ccccc3c2n1C	-	-	-	-	-
Cn1c(C(O)c2ccc(Cl)cc2)nc(Cl)c1Cl (stereo not given)	-	-	-	-	-
CC12CN3CC(C)(CN(C1)C3c1ccccc1Cl)C2O (stereo not given)	-	-	-	-	-
CN(CC(=O)Nc1cccc(F)c1)C(=O)c1ccccc1OCC(=O)Nc1cccc(C(F)(F)F)c1	-	-	-	-	-
COc1ccc(C(=O)/C(=C/N(C)C)S(=O)(=O)c2ccccc2)cc1	-	-	-	-	-
CCN(CC)c1ccc(NC(=O)CN2CCN(S(=O)(=O)c3cc(Cl)ccc3OC)CC2)cc1	-	-	-	-	72
O=C1/C(=C/c2cccnc2)CCC/C1=C\c1cccnc1	.	.	38.4	-	-
N=C1CCC(=N)c2c1c(O)c1ccccc1c2O	77.4	-	36.8	-	-
CC(=O)NCCn1c(SCc2cc(=O)n3cc(Cl)ccc3n2)nc2ccccc2c1=O	-	-	-	-	-
Oc1ccc(Cl)cc1CNc1cccc2cccnc12	91	-	-	-	-
N=c1n(Cc2ccccc2)c2ccccc2n1CC(O)c1ccccc1 (stereo not given)	-	-	-	-	43
CCN(CC)CCN1CCn2c3c(c4cc(C)ccc42)CCCC31 (stereo not given)	-	-	-	-	52
CCCCNC(=O)C(C1CCCCC1)N(CCN(C)C)C(=O)CCCN1C(=O)NC(c2ccc(-c3ccccc3)cc2)C(C(=O)OCc2ccccc2)=C1C (stereo not given)	64.3	.	.	.	.
SMILES	Apaf1 inhib	UBC13 inh	ZTA counter	EBNA-1 inh	PREPL inh
C#CCOCCOCCOCCNc1nc(N2CCN(C(=O)[C@H](CCCN=C(N)N)n3cc(C(N)[C@@H](C)CC)nn3)CC2)nc(N2CCN(C(=O)[C@H](CCC(=O)O)n3cc([C@@H](N)CCCCN)nn3)CC2)n1 (stereo not given in full)	-	-	.	.	-
COc1ccc(-c2ccc(CNCc3ccccn3)o2)cc1Cl	.	.	-	-	51.0
O=C(Nc1cc(C(F)(F)F)ccc1N1CCOCC1)c1cccs1	-	-	-	-	-
C#CCOCCOCCOCCNc1nc(N2CCN(C(=O)CCCCCCCCCCNC(=O)[C@H]([C@@H](C)CC)n3cc(CCCCN=C(N)N)nn3)CC2)nc(N2CCN(C(=O)CCCCCCCCCCNC(=O)[C@H]([C@@H](C)CC)n3cc(CCCCN=C(N)N)nn3)CC2)n1	41	126	147	-	68
COc1ccc(N2CCN(c3oc(-c4ccccc4OC)nc3C#N)CC2)cc1	-	-	-	-	52
CCOC(=O)c1ccc(Nc2nc(N)c3cc(OC)c(OC)cc3n2)cc1	54	-	-	-	-
O=C(CSc1ccc2nnc(-c3ccccc3)n2n1)N1CCCCC1	-	-	-	-	-
O=C1CSC2=NCN(c3ccc4c(c3)OCO4)CN12	-	-	-	-	-
Cc1ccc(-c2nnc(NCc3nc4ccccc4[nH]3)c3ccccc23)cc1S(=O)(=O)N1CCOCC1	-	-	-	-	-
CCc1ccc(N2C(=O)Cc3c2nc(N)c(C#N)c3N)cc1	-	-	-	-	44
Cc1nn(CC(=O)N(C)c2c(N)n(Cc3ccccc3)c(=O)[nH]c2=O)c(C)c1[N+](=O)[O-]	-	-	-	.	-
Nc1cccnc1Sc1cccc(Cl)c1	76	-	-	-	-
Cc1sc2nc(SCc3nc4ccccc4[nH]3)n(Cc3ccco3)c(=O)c2c1C	-	-	-	-	-
C=CCC[C@@H](Cc1ccc(F)cc1)C(=O)OC[C@@H](C)NC(=O)[C@@H](CC=C)CC(=O)N[C@H](CO)Cc1ccccc1	-	-	.	.	-
Cc1ccc2cc(C(c3nnnn3CC3CCCO3)N3CCc4ccccc4C3)c(=O)[nH]c2c1 (stereo not given)	87	-	-	-	-
CCN(C/C=C/c1ccccc1OC)Cc1ccccc1	-	-	-	-	-
c1coc(C2Nc3cccc4cccc(c34)N2)c1	-	-	-	-	43
O=C(CCCCCn1c(=S)[nH]c2ccc(Br)cc2c1=O)NCC1CCCO1 (stereo not given)	-	?	-	-	-
CC1(C)C(/C=C/C=C/C=C/C=C2\N(CCCCS(=O)(=O)O)c3ccc4ccccc4c3C2(C)C)=[N+](CCCCS(=O)(=O)[O-])c2ccc3ccccc3c21	-	-	61	51	-
O=C(c1ccc2nc(Cc3cccc(Cl)c3)oc2c1)N1CCC(CO)CC1	-	-	-	-	-
N#Cc1c(N(CCO)CCO)nc(N)c2c(N)nc3c(c12)CC(=O)N3CC1CCCO1 (stereo not given)	98	-	-	-	-
Cn1cc(C(=O)Nc2ccccn2)c(=O)c2ccccc21	-	-	.	.	.
